This passage reports yeast fitness results from the RNAGym collection of RNA variant scans (doi:10.1126/science.aae0568).

This sample holds only a part of the variants without activity. Bounds are passed on as bounds.

To fix the notation:
B1: tRNA (parent)
chain: GUUCCGUUGGCGUAAUGGUAACGCGUCUCCCUCCUAAGGAGAAGACUGCGGGUUCGAGUCCCGUACGGAACG

Variants of B1 are the subject of this series. Put plainly: yeast fitness relative to wild type (ratio to wild type); higher = fitter; tRNA-Arg(CCU), competitive growth, 37 C, YPD. The method, boiled down:
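Start and end populations of a pooled competition were compared by 100-nucleotide paired-end sequencing of gene amplicons. The Saccharomyces cerevisiae strains carried tRNA-Arg(CCU) gene variants at the native genomic locus, synthesised with a 3% per-site mutation rate at 69 sites, and competed in YPD at 37°C for 24 hours in six parallel replicates. Darwinian fitness relative to wild type was based on the change in genotype frequencies. Genotypes required ≥ 100 starting reads, and estimates < 0.5 were set to 0.5.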
G6A U8A A42U: the yeast fitness was no more than 0.5.

With G6A C61G G67C, the yeast fitness stood at 0.546. With G6A U28A C31G U35A U47A U54A, the yeast fitness was no more than 0.5. Next, G6A G12A A57U: no more than 0.5; G6A C31A G68A: no more than 0.5. Next, G6A G25C: 0.866. Next, G6A C33G C34G: no more than 0.5; G6A U32C A37G C55A A65U G68C: no more than 0.5; G6A C27G C46U C60A C66G G68C: no more than 0.5. Turning to G6A G17C G51A, the yeast fitness is no more than 0.5.

As for G6A C29U A43C C46U C49U G56C, the yeast fitness was no more than 0.5. Next, G6A U13A C30G C61U: 0.601. Next, G6A U32C: 0.839. As for G6A C31G, the yeast fitness amounted to 0.975. With G6A C31A, the yeast fitness amounted to 0.819. For G6A C31U, the yeast fitness turned out to be 0.933. G6A G9C C29U C55G: the yeast fitness was no more than 0.5. Take G6A G17A U19A C31G U53C U54A: the yeast fitness was no more than 0.5. For the variant G6A G41C A43G C49U, the yeast fitness worked out at 0.745. Next, G6A C61U A69U: 0.632; G6A G41A C62U: 0.619; G6A G9C: 0.81. As for G6A C33A A42C, the figure is 0.578; as for G6A G38A A40C G56A C60U C61G, no more than 0.5; as for G6A U16C C22U A37U C49A C62U, no more than 0.5. Next, G6A C24U C61G C66U A70G: no more than 0.5; G6A C24U C55G A70U: 0.624; G6A G23C C30G G39C: no more than 0.5. Turning to G6A G38C U54A A65C, the yeast fitness was no more than 0.5. As for G6A U19C C24U, the figure is 0.744; as for G6A C24G C34G, no more than 0.5; as for G6A C29U C31A C34U G56A, no more than 0.5.

Consider G6A C49U A65U, for which the yeast fitness was 0.667.

As to G6A C49U A65C, the yeast fitness is 0.701. Next, G6A G39A G41A A65G: 0.613; G6A C29U C33G G67A: no more than 0.5; G6A G17C C31A A36U C55G G63A: no more than 0.5. As for G6A C27U C29A G58C, the figure is no more than 0.5.

On to G6A G38A G56A, for which the yeast fitness amounted to 0.679.

As for G6A G9C C11G C34U, the yeast fitness is no more than 0.5.

As for G6A C33G C34G A43U C61A, the yeast fitness is no more than 0.5. As for G6A G51A C60G, the figure is no more than 0.5; as for G6A C33A A37C G58A C66U G67U, no more than 0.5.

For the variant G6A U8C G17A G25A C55A, the yeast fitness was no more than 0.5. As for G6A G63A, the figure is 0.883. As for G6A C34G G52C A65U, the figure is no more than 0.5. As to G6A U13A A40G A42G A57C C66U, the yeast fitness came to 0.525.

For the variant G6A G12C C49G, the yeast fitness is no more than 0.5. G6A G12C U16C A21U C66U: the yeast fitness was determined as 0.571. As for G6A C27A G50A A69U, the figure is 0.542; as for G6A G10A G17A, 0.55.

On to G6A C61G A70C, for which the yeast fitness amounted to 0.522.

In the case of G6A C30U C33U C46U, the yeast fitness is no more than 0.5. As for G6A G12C C34U A70U, the yeast fitness was 0.671. As for G6A G23C, the figure is 0.643; as for G6A G23A, 0.877.

Turning to G6A G41A, the yeast fitness turned out to be 0.822. Next, G6A C27A A36G: no more than 0.5; G6A C29G A37U G56C G67C: no more than 0.5; G6A G25C A65U: 0.663. As for G6A C30U G67A, the figure is 0.586; as for G6A C34U U64A, no more than 0.5. As for G6A C31G A43C C49A U54C, the figure is no more than 0.5; as for G6A U7A U26C C34G G63A, no more than 0.5.

In the case of G6A U8C U19A C30A A45U G58C A69U, the yeast fitness was no more than 0.5. Next, G6A C30U C62A: no more than 0.5; G6A G23A U47A G58C: no more than 0.5; G6A G12C U16A A21C G56A: 0.536. Turning to G6A C31G A43C C49A U54C C60G, the yeast fitness is no more than 0.5. Next, G6A C46U G50A C61G: no more than 0.5; G6A G52C C66U: 0.584; G6A G44A C61G: no more than 0.5. Next, G6A G9C U19C C24U U54C: no more than 0.5; G6A G9A C11G C24G U32A G52C: no more than 0.5.

Consider G6A G67A, for which the yeast fitness is 0.872.

As for G6A G58A G68C, the yeast fitness was 0.649. Next, G6A G10C A15U C61A: no more than 0.5; G6A G10C C34U G52C: no more than 0.5. Next, G6A C24U A57C G68U A69C: no more than 0.5; G6A C24U A42U U53G G68C: no more than 0.5. As for G6A U8C G18C, the figure is no more than 0.5; as for G6A C31U C34U G52A, no more than 0.5; as for G6A G10C C29U, no more than 0.5. For the variant G6A U8A G52A G56C, the yeast fitness was no more than 0.5. As for G6A G52A, the figure is 0.677; as for G6A C30A, 0.845; as for G6A C30U, 0.742. Next, G6A C60G: 0.601. On to G6A C60U, for which the yeast fitness was 0.675.

As for G6A U8C A15G A20U A45U U64C, the yeast fitness is no more than 0.5. As for G6A C33U A43G, the figure is no more than 0.5; as for G6A C27G A42C, no more than 0.5. Next, G6A G9A A21U C31G: no more than 0.5; G6A U8C G12C C29G C30U A45U C62U A69U: 0.823. Consider G6A U26A A37C A57U, for which the yeast fitness is no more than 0.5. On to G6A C30G C60G G68A, for which the yeast fitness is no more than 0.5. Next, G6A G17A U19G: 0.512. Next, G6A U8C U54C: 0.552; G6A C55G: 0.656. As for G6A C55A, the figure is 0.587; as for G6A C24U A45C C61G, no more than 0.5; as for G6A G9C A21C C30U, no more than 0.5. As to G6A G12A U54C C60G, the yeast fitness is no more than 0.5. Next, G6A C27G A65C: 0.562.

As to G6A U13G G48A G50A U54A, the yeast fitness is no more than 0.5.

As to G6A G9C G23A U26C A40U A42U, the yeast fitness was no more than 0.5. As for G6A G44A C60G U64C, the figure is no more than 0.5; as for G6A C24U G63A, 0.674; as for G6A C34A, 0.739. Next, G6A C34G: 0.569.

As for G6A G50A G56U G58A, the yeast fitness is no more than 0.5. Next, G6A C34U A65C: 0.54; G6A U7A G38C: 0.603. G6A G44C: the yeast fitness is 0.799. Next, G6A C31G G41A: no more than 0.5. As for G6A G9C C11G G48C U59A, the figure is no more than 0.5; as for G6A C31A G41A A45U G58C, no more than 0.5. Next, G6A C33G C34G C61A: 0.548; G6A U26A A57C G67A A69U: no more than 0.5; G6A U8A G23C: no more than 0.5. For G6A G9C C11G C34U G68A, the yeast fitness is 0.574.

In the case of G6A C60G A70C, the yeast fitness amounted to 0.531. As for G6A C27U A42U C62U, the figure is no more than 0.5; as for G6A U8C A70U, 0.57. In the case of G6A G39A A65C, the yeast fitness came to 0.605. Next, G6A C34G C61G: 0.538; G6A C30G A57C G58C: no more than 0.5. Consider G6A U8C C31G C60G, for which the yeast fitness was no more than 0.5. As for G6A U16A A43C G67C, the figure is no more than 0.5; as for G6A C62U, 0.921; as for G6A C31A U47C G67A, no more than 0.5. Next, G6A G9C A42U: no more than 0.5; G6A U16C C34G G51A: no more than 0.5. Next, G6A C30U G63A G67A: no more than 0.5; G6A G10A: 0.859; G6A U13G U35C A57C: no more than 0.5. For the variant G6A C34A G58C A65C A69C, the yeast fitness is no more than 0.5. As for G6A U13A U16A C24G C33G C62G, the figure is no more than 0.5; as for G6A C24G U35A G48C A69G, 0.574; as for G6A G12A C33G U54A U59A G67A, no more than 0.5. As for G6A U13A G58C C60U C66G, the figure is no more than 0.5; as for G6A C62G A70G, no more than 0.5; as for G6A C29G U47C U59A, no more than 0.5.

Regarding G6A G50A A65U, the yeast fitness is no more than 0.5. As for G6A C34G A37G A57G A70C, the figure is no more than 0.5. Next, G6A G48C C66U: 0.769; G6A C31A C55G C66A: no more than 0.5. As for G6A G25A A69U, the figure is 0.68; as for G6A G9C C11G C27U C34U G68A, no more than 0.5.

For the variant G6A C33G C34G G41A G58C A70C, the yeast fitness is 0.519.

Take G6A G39C G44C C46U: the yeast fitness was no more than 0.5. As for G6A G10C A15U A70G, the figure is no more than 0.5. Next, G6A C49A: 0.625; G6A C49G: 0.904; G6A C30A C31U A45C C55G: no more than 0.5. Next, G6A C49U C55U: 0.561; G6A C24U C61G C66U: 0.724. Consider G6A U13G A40U, for which the yeast fitness stood at 0.502. Turning to G6A C49U A57C A65C A70C, the yeast fitness is no more than 0.5. As for G6A U7A A20G C46G, the figure is 0.538; as for G6A G10C C24U C34U A36U C46A, no more than 0.5.

With G6A G25A A40C A57C C61A G67A, the yeast fitness was no more than 0.5. Next, G6A G39A: 0.916; G6A U13A A14G U32C A42U: no more than 0.5. Next, G6A G18C A37C: no more than 0.5; G6A U13G A36U C46G C62A: no more than 0.5; G6A G18A C30U C55G: no more than 0.5.
